pIC50: −log10 of the molar value. ≈ marks a conversion by molar mass, not a printed value. Calls of active or inactive are those of the source. No cut-off for these calls is given here.
How the values were obtained:
[1] = Inhibition of Escherichia coli DNA gyrase-mediated supercoiling of pBR322 using bromothymol blue by electrophoresis
In short: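 E. coli gyrase supercoiling of relaxed pBR322 in 35 mM Tris–HCl pH 7.5, 24 mM KCl, 4 mM MgCl2, 2 mM DTT, 1.8 mM spermidine, 1 mM ATP, 6.5% glycerol, 0.1 mg/mL albumin. Incubated 30 min at 37 °C, stopped with chloroform/isoamyl alcohol, run on 1% agarose and gel-quantitated. IC50 is the concentration halving supercoiling versus drug-free control. ≥3 independent experiments.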

[2] = tested on: Staphylococcus epidermidis; test: Antimicrobial activity against Staphylococcus epidermidis ATCC 12228 after 24 hrs by broth microdilution method; assay type: functional; settings: ATCC 12228, 24 h
In short: (§1)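 Broth dilution method. H. influenzae grown in Haemophilus Test Medium, other bacteria in Mueller Hinton Broth. Compounds dissolved in DMSO and diluted in growth medium. Incubated 24 h at 37 °C. MIC is the lowest concentration inhibiting reproduction of the organism. Drug-free tubes served as growth controls, organism-free tubes as purity controls, and solvent-only tubes as controls.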

Staphylococcus aureus [3] = test: Antimicrobial activity against quinolone and penicillin-resistant Staphylococcus aureus SAR4790 after 24 hrs by broth microdilution method; assay type: functional
In short: (§2)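 Broth dilution in Mueller Hinton Broth; compounds dissolved in DMSO and diluted in growth medium. […] Drug-free tubes served as growth controls and organism-free tubes as purity controls, with solvent-only controls included. Ciprofloxacin, levofloxacin, moxifloxacin and gemifloxacin were the reference drugs.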

[4] = tested on: Staphylococcus epidermidis; test: Antimicrobial activity against quinolone and penicillin-resistant Staphylococcus epidermidis SER after 24 hrs by broth microdilution method; assay type: functional; in short: as §2
Staphylococcus aureus [5] = test: Antimicrobial activity against Staphylococcus aureus ATCC 6538 after 24 hrs by broth microdilution method; assay type: functional; settings: ATCC 6538, 24 h; in short: as §1
[6] = Inhibition of Escherichia coli DNA topoisomerase-4-mediated decatenation of kinetoplast DNA by electrophoresis
Staphylococcus aureus [7] = test: Antimicrobial activity against quinolone and penicillin-resistant Staphylococcus aureus SAR72 after 24 hrs by broth microdilution method; assay type: functional; in short: as §2
Bacillus subtilis = test: Antimicrobial activity against Bacillus subtilis ATCC 6633 after 24 hrs by broth microdilution method; assay type: functional; settings: ATCC 6633, 24 h; in short: as §1
Acinetobacter baumannii [8] = test: Antimicrobial activity against Acinetobacter baumannii ATCC 19606 after 24 hrs by broth microdilution method; assay type: functional; settings: ATCC 19606, 24 h; in short: as §1
Acinetobacter baumannii [9] = test: Antimicrobial activity against quinolone and penicillin-resistant Acinetobacter baumannii after 24 hrs by broth microdilution method; assay type: functional; in short: as §2
Haemophilus influenzae = test: Antimicrobial activity against Haemophilus influenzae ATCC 19418 after 24 hrs by broth microdilution method; assay type: functional; settings: ATCC 19418, 24 h; in short: as §1
Pseudomonas aeruginosa [10] = test: Antimicrobial activity against Pseudomonas aeruginosa ATCC 9027 after 24 hrs by broth microdilution method; assay type: functional; settings: ATCC 9027, 24 h; in short: as §1
Escherichia coli [11] = test: Antimicrobial activity against quinolone and penicillin-resistant Escherichia coli after 24 hrs by broth microdilution method; assay type: functional; in short: as §2
Pseudomonas aeruginosa [12] = test: Antimicrobial activity against quinolone and penicillin-resistant Pseudomonas aeruginosa after 24 hrs by broth microdilution method; assay type: functional; in short: as §2
[13] = Cytotoxicity against human HDF after 72 hrs by MTT assay; assay type: cell-based
In short: (§3)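 Cells kept in medium with 2 mM glutamine and 10% FBS at 37 °C, 5% CO2. Compounds dissolved in DMSO just before addition (final ≤0.1% v/v; same solvent in controls). After 72 h exposure, viability read by MTT. Triplicates, ≥3 independent experiments. Dose–response fitted with single or double Hill functions; IC50 extrapolated from curves.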

Escherichia coli [14] = test: Antimicrobial activity against Escherichia coli ATCC 8739 after 24 hrs by broth microdilution method; assay type: functional; settings: ATCC 8739, 24 h; in short: as §1
A549 = test: Cytotoxicity against human A549 cells after 72 hrs by MTT assay; assay type: functional, cell-based; settings: A549, 72 h; in short: as §3
MCF7 [15] = test: Cytotoxicity against human MCF7 cells after 72 hrs by MTT assay; assay type: functional, cell-based; settings: MCF7, 72 h; in short: as §3
MCF7 [16] = test: Induction of apoptosis in human MCF7 cells assessed as caspase-7 activation at 5 uM after 24 hrs by Western blotting
MCF7 [17] = test: Induction of cell death in human MCF7 cells at 5 uM after 48 hrs using Hoechst 33342/PI staining by microscopy; assay type: functional, cell-based
In short: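 MCF-7 cells exposed to compound for 48 h, then stained with Hoechst 33342/PI. Cell death quantified by fluorescence microscopy as percent values. Means of three separate experiments.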

MCF7 [18] = test: Induction of apoptosis in human MCF7 cells assessed as p53 accumulation after 24 hrs by Western blotting

Structure (SMILES)	IC50 [1]	MIC [2]	MIC (Staphylococcus aureus [3]; SAR4790, 24 h)	MIC [4]	MIC (Staphylococcus aureus [5])	IC50 [6]	MIC (Staphylococcus aureus [7]; SAR72, 24 h)	MIC (Bacillus subtilis)	MIC (Acinetobacter baumannii [8])	MIC (Acinetobacter baumannii [9])	MIC (Haemophilus influenzae)	MIC (Pseudomonas aeruginosa [10])	MIC (Escherichia coli [11])	MIC (Pseudomonas aeruginosa [12])	pIC50 [13]	MIC (Escherichia coli [14])	pIC50 (A549)	pIC50 (MCF7 [15])	further results
O=C(O)c1cn(C2CC2)c2cc(N3CCNCC3)c(F)cc2c1=O [CIPROFLOXACIN]	0.34 µg/mL (≈ 1.03 µM)	0.07 µg/mL (≈ 0.211 µM)	> 100 µg/mL	100 µg/mL (≈ 302 µM)	0.3 µg/mL (≈ 0.905 µM)	4.6 µg/mL (≈ 13.9 µM)	100 µg/mL (≈ 302 µM)	0.03 µg/mL (≈ 0.0905 µM)	0.7 µg/mL (≈ 2.11 µM)	> 100 µg/mL	0.15 µg/mL (≈ 0.453 µM)	0.07 µg/mL (≈ 0.211 µM)							
C[C@H]1COc2c(N3CCN(C)CC3)c(F)cc3c(=O)c(C(=O)O)cn1c23.C[C@H]1COc2c(N3CCN(C)CC3)c(F)cc3c(=O)c(C(=O)O)cn1c23.O [LEVOFLOXACIN]		0.15 µg/mL	100 µg/mL	> 100 µg/mL	0.07 µg/mL		25 µg/mL	0.03 µg/mL	0.15 µg/mL	> 100 µg/mL	0.15 µg/mL	0.3 µg/mL	25 µg/mL	50 µg/mL					
O=C(O)c1cn(C2CC2)c2c(cc(F)c3c4ccccc4[nH]c32)c1=O	1.7 µg/mL (≈ 5.05 µM)	0.15 µg/mL (≈ 0.446 µM)	> 100 µg/mL	> 100 µg/mL	0.3 µg/mL (≈ 0.892 µM)	35 µg/mL (≈ 104 µM)	12 µg/mL (≈ 35.7 µM)	0.015 µg/mL (≈ 0.0446 µM)	12 µg/mL (≈ 35.7 µM)	> 100 µg/mL	0.03 µg/mL (≈ 0.0892 µM)	> 100 µg/mL	> 100 µg/mL	inactive	< 5.00	50 µg/mL (≈ 149 µM)	5.19	5.44	
COc1c(N2C[C@@H]3CCCN[C@@H]3C2)c(F)cc2c(=O)c(C(=O)O)cn(C3CC3)c12 [MOXIFLOXACIN]	0.85 µg/mL (≈ 2.12 µM)	0.07 µg/mL (≈ 0.174 µM)	50 µg/mL (≈ 125 µM)	50 µg/mL (≈ 125 µM)	0.03 µg/mL (≈ 0.0747 µM)	5 µg/mL (≈ 12.5 µM)	12 µg/mL (≈ 29.9 µM)	0.015 µg/mL (≈ 0.0374 µM)	0.15 µg/mL (≈ 0.374 µM)	50 µg/mL (≈ 125 µM)	0.03 µg/mL (≈ 0.0747 µM)	0.7 µg/mL (≈ 1.74 µM)		> 100 µg/mL		0.03 µg/mL (≈ 0.0747 µM)			
O=C(O)c1cn(C2CC2)c2c(cc(F)c3c4ccc(F)cc4[nH]c32)c1=O	1.8 µg/mL (≈ 5.08 µM)	0.07 µg/mL (≈ 0.198 µM)	> 100 µg/mL	3 µg/mL (≈ 8.47 µM)	0.07 µg/mL (≈ 0.198 µM)	28 µg/mL (≈ 79 µM)	1.5 µg/mL (≈ 4.23 µM)	0.003 µg/mL (≈ 0.00847 µM)	12 µg/mL (≈ 33.9 µM)	> 100 µg/mL	0.15 µg/mL (≈ 0.423 µM)	> 100 µg/mL	> 100 µg/mL	inactive	< 5.00	25 µg/mL (≈ 70.6 µM)	5.46	6.10	Activity (MCF7 [16]): Active; Activity (MCF7 [17]): Active; Activity (MCF7 [18]): Active
O=C(O)c1cn(C2CC2)c2c(cc(F)c3c2[nH]c2ccsc23)c1=O	1.1 µg/mL (≈ 3.21 µM)	0.03 µg/mL (≈ 0.0876 µM)	> 100 µg/mL	50 µg/mL (≈ 146 µM)	0.03 µg/mL (≈ 0.0876 µM)	100 µg/mL (≈ 292 µM)	12 µg/mL (≈ 35.1 µM)	0.003 µg/mL (≈ 0.00876 µM)	3 µg/mL (≈ 8.76 µM)	> 100 µg/mL	0.015 µg/mL (≈ 0.0438 µM)	50 µg/mL (≈ 146 µM)	> 100 µg/mL	> 100 µg/mL	< 5.00	1.5 µg/mL (≈ 4.38 µM)	5.19	5.36	
Cc1c2ccncc2c(C)c2c1[nH]c1ccccc12 [ELLIPTECINE]															< 5.00		5.47	5.80	
COc1ccc2c(c1)[nH]c1c2c(F)cc2c(=O)c(C(=O)O)cn(C3CC3)c21	4.8 µg/mL (≈ 13.1 µM)	3 µg/mL (≈ 8.19 µM)	> 100 µg/mL	> 100 µg/mL	3 µg/mL (≈ 8.19 µM)	48 µg/mL (≈ 131 µM)	> 100 µg/mL	0.07 µg/mL (≈ 0.191 µM)	50 µg/mL (≈ 136 µM)	> 100 µg/mL	1.5 µg/mL (≈ 4.09 µM)	> 100 µg/mL	inactive	inactive	< 5.00	> 100 µg/mL	5.31	5.62	
CO/N=C1\CN(c2nc3c(cc2F)c(=O)c(C(=O)O)cn3C2CC2)CC1CN (stereo not given) [GEMIFLOXACIN]		0.015 µg/mL (≈ 0.0385 µM)	50 µg/mL (≈ 128 µM)	50 µg/mL (≈ 128 µM)	0.015 µg/mL (≈ 0.0385 µM)		6 µg/mL (≈ 15.4 µM)	0.007 µg/mL (≈ 0.018 µM)	0.3 µg/mL (≈ 0.77 µM)	100 µg/mL (≈ 257 µM)	0.015 µg/mL (≈ 0.0385 µM)	0.07 µg/mL (≈ 0.18 µM)	50 µg/mL (≈ 128 µM)	> 100 µg/mL		0.015 µg/mL (≈ 0.0385 µM)			
Cc1ccc2c(c1)[nH]c1c2c(F)cc2c(=O)c(C(=O)O)cn(C3CC3)c21	3 µg/mL (≈ 8.56 µM)	> 100 µg/mL		inactive	> 100 µg/mL	> 300 µg/mL		0.07 µg/mL (≈ 0.2 µM)	> 100 µg/mL	inactive	> 100 µg/mL	> 100 µg/mL	inactive	inactive	< 5.00	> 100 µg/mL	< 5.00	< 5.00	MIC (Staphylococcus aureus [3]): inactive; MIC (Staphylococcus aureus [7]): inactive
COc1c(C)cc2c([nH]c3c2c(F)cc2c(=O)c(C(=O)O)cn(C4CC4)c23)c1C	> 30 µg/mL	25 µg/mL (≈ 63.4 µM)	> 100 µg/mL	> 100 µg/mL	6 µg/mL (≈ 15.2 µM)	31 µg/mL (≈ 78.6 µM)	> 100 µg/mL	0.07 µg/mL (≈ 0.177 µM)	> 100 µg/mL	inactive	6 µg/mL (≈ 15.2 µM)	> 100 µg/mL	inactive	inactive	< 5.00	> 100 µg/mL	5.52	5.77	
